The record followed here is ChEMBL document CHEMBL4665798, “Novel Human Urate Transporter 1 Inhibitors as Hypouricemic Drug Candidates with Favorable Druggability” (J Med Chem, 2020).

Data set [1] is described as follows: Sub-acute toxicity in Kunming mouse assessed as edema in proximal tubule at 50 mg/kg, po administered as single dose every other day for 14 days by H and E staining based assay. The note with it: in vivo, 336 h, time 14 day. In kind it is organism-based. The procedure, abridged: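 Kunming mice, n = 4 per sex, fasted 12 h. Dosed orally on D0, D2, D4, D6, D8, D10 and D12; controls received an equal volume of vehicle. Weighed before each dose. Killed at D14; heart, liver, spleen, lung and kidney taken for haematoxylin and eosin staining.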

For the next data set, the system named is Mus musculus. Nature of the data set: Hypouricemic activity in Kunming mouse model of xanthine/potassium oxonate-induced acute hyperuricemia assessed as decrease in serum uric acid level at 2 mg/kg administered 3 hrs prior to xanthine/potassium oxonate and measured after 6 hrs relative to control. It counts as functional. The arrangement: scale not given: the % may be the effect or the level left. To be noted: time 9 hrs. The procedure, abridged:
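Male Kunming mice, hyperuricemia induced by intragastric xanthine plus subcutaneous potassium oxonate (0.2 mL each). […] Groups: normal vehicle, untreated model, active control, test. Serum uric acid measured. Decrease ratio = (model SUA − compound SUA)/(model SUA − vehicle SUA).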

A short description of data set [2]: Sub-acute toxicity in Kunming mouse assessed as hepatocellular condensation of liver at 50 mg/kg, po administered as single dose every other day for 14 days by H and E staining based assay. In kind it is organism-based. To be noted: in vivo, 336 h, time 14 day.
The nature of data set [3]: Sub-acute toxicity in Kunming mouse assessed as ballooning degeneration of liver at 50 mg/kg, po administered as single dose every other day for 14 days by H and E staining based assay. It counts as organism-based. To be noted: in vivo, 336 h, time 14 day.
The nature of data set [4]: Sub-acute toxicity in Kunming mouse assessed as congestion in hepatic central vein at 50 mg/kg, po administered as single dose every other day for 14 days by H and E staining based assay. In kind it is organism-based. The note with it: in vivo, 336 h, time 14 day.
Data set [5] in a line: Sub-acute toxicity in Kunming mouse assessed as hydropic degeneration of hepatocytes at 50 mg/kg, po administered as single dose every other day for 14 days by H and E staining based assay. In kind it is organism-based. To be noted: in vivo, 336 h, time 14 day.
Data set [6] in a line: Sub-acute toxicity in female Kunming mouse assessed as increase in body weight at 50 mg/kg, po administered once every second day for 14 days. In kind it is organism-based. The note with it: in vivo, 336 h, time 14 day.
A short description of data set [7]: Sub-acute toxicity in male Kunming mouse assessed as increase in body weight at 50 mg/kg, po administered once every second day for 14 days. It counts as organism-based. The note with it: in vivo, 336 h, time 14 day.
A short description of data set [8]: Acute toxicity in female Kunming mouse assessed as change in body weight at 500 mg/kg, ig measured for 1 week. It counts as organism-based. The note with it: in vivo, po, 168 h, time 1 weeks.
Data set [9] is described as follows: Acute toxicity in Kunming mouse assessed as induction of abnormal behaviors by measuring lethargy at 500 mg/kg, ig. It counts as organism-based. The note with it: in vivo, po.
Data set [10] is described as follows: Acute toxicity in male Kunming mouse assessed as change in body weight at 500 mg/kg, ig measured for 1 week. The note with it: in vivo, po, 168 h, time 1 weeks. It counts as organism-based.
Data set [11] is described as follows: Acute toxicity in Kunming mouse assessed as induction of abnormal behaviors by measuring clonic convulsion at 500 mg/kg, ig. In kind it is organism-based. To be noted: in vivo, po.
Data set [12] can be described thus: Acute toxicity in Kunming mouse assessed as induction of abnormal behaviors by measuring anorexia at 500 mg/kg, ig. In kind it is organism-based. The note with it: in vivo, po.
Data set [13] can be described thus: Acute toxicity in Kunming mouse assessed as death at 500 mg/kg, ig measured for 1 week. It counts as organism-based. The note with it: in vivo, po, 168 h, time 1 weeks.
Data set [14] can be described thus: Clearance in Sprague-Dawley rat at 1 mg/kg, iv by LC-MS analysis. It counts as ADME, organism-based. The note with it: in vivo.
Data set [15] is described as follows: Half-life in Sprague-Dawley rat at 1 mg/kg, iv by LC-MS analysis. It counts as ADME, organism-based. To be noted: in vivo.
The nature of data set [16]: MRT (0 to infinity) in Sprague-Dawley rat at 1 mg/kg, iv by LC-MS analysis. To be noted: in vivo. It counts as ADME, organism-based.
The nature of data set [17]: AUC (0 to infinity) in Sprague-Dawley rat at 1 mg/kg, iv by LC-MS analysis. In kind it is ADME, organism-based. Also noted: time infinity, route intravenous, dose 1 mg/kg. The note with it: in vivo.
Data set [18] can be described thus: AUC (0 to t) in Sprague-Dawley rat at 1 mg/kg, iv by LC-MS analysis. In kind it is ADME, organism-based. The arrangement: dose 1 mg/kg. The note with it: in vivo.
The nature of data set [19]: Oral bioavailability in Sprague-Dawley rat at 20 mg/kg by LC-MS analysis. In kind it is ADME, organism-based. To be noted: in vivo.
The nature of data set [20]: Cmax in Sprague-Dawley rat at 20 mg/kg, po by LC-MS analysis. The arrangement: route oral, dose 20 mg/kg. It counts as ADME, organism-based. To be noted: in vivo.
The nature of data set [21]: Tmax in Sprague-Dawley rat at 20 mg/kg, po by LC-MS analysis. In kind it is ADME, organism-based. The note with it: in vivo.
Data set [22] can be described thus: Half-life in Sprague-Dawley rat at 20 mg/kg, po by LC-MS analysis. In kind it is ADME, organism-based. To be noted: in vivo.
Data set [23] is described as follows: MRT (0 to infinity) in Sprague-Dawley rat at 20 mg/kg, po by LC-MS analysis. It counts as ADME, organism-based. The note with it: in vivo.
Data set [24] is described as follows: AUC (0 to infinity) in Sprague-Dawley rat at 20 mg/kg, po by LC-MS analysis. The note with it: in vivo. The arrangement: route oral, time infinity, dose 20 mg/kg. It counts as ADME, organism-based.
Data set [25] in a line: AUC (0 to t) in Sprague-Dawley rat at 20 mg/kg, po by LC-MS analysis. The arrangement: dose 20 mg/kg. To be noted: in vivo. In kind it is ADME, organism-based.
The target in data set [26] is T1, Solute carrier family 22 member 12 (Homo sapiens, UniProt Q96S37).
T1 sequence (Q96S37 whole entry): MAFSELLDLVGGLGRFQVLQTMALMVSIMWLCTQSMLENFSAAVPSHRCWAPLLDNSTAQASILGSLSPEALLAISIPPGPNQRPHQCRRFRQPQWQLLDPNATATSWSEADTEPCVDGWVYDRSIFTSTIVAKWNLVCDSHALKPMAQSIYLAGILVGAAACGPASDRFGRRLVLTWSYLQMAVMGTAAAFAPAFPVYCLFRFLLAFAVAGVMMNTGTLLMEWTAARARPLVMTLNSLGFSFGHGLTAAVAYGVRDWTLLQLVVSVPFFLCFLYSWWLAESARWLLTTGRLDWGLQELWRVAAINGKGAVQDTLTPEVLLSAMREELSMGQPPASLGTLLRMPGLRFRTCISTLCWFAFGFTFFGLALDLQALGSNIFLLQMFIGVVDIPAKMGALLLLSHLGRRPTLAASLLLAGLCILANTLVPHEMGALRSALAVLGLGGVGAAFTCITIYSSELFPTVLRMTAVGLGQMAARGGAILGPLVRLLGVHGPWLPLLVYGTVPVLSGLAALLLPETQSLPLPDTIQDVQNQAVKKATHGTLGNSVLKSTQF
Nature of the data set: Inhibition of human URAT1 expressed in HEK293T cells assessed as reduction in [14C]uric acid uptake preincubated for 15 mins followed by [14C]uric acid addition by liquid scintillation counting method. In kind it is cell-based.

The species entered for the next data set is Rattus norvegicus. Nature of the data set: Hypouricemic activity in rat model of xanthine/potassium oxonate-induced acute hyperuricemia assessed as decrease in serum uric acid level relative to control. The arrangement: scale not given: the % may be the effect or the level left. In kind it is functional.
Data set [27] in a line: Sub-acute toxicity in Kunming mouse assessed as death at 50 mg/kg, po administered once every second day for 14 days. In kind it is organism-based. To be noted: in vivo, 336 h, time 14 day.
Data set [28] is described as follows: Sub-acute toxicity in Kunming mouse assessed as lethargy at 50 mg/kg, po administered once every second day for 14 days. In kind it is organism-based. To be noted: in vivo, 336 h, time 14 day.
Data set [29] is described as follows: Sub-acute toxicity in Kunming mouse assessed as clonic convulsion at 50 mg/kg, po administered once every second day for 14 days. The note with it: in vivo, 336 h, time 14 day. In kind it is organism-based.
Data set [30] is described as follows: Sub-acute toxicity in Kunming mouse assessed as anorexia at 50 mg/kg, po administered once every second day for 14 days. To be noted: in vivo, 336 h, time 14 day. It counts as organism-based.
Data set [31] in a line: Sub-acute toxicity in Kunming mouse assessed as appearance of ruffled fur at 50 mg/kg, po administered once every second day for 14 days. It counts as organism-based. To be noted: in vivo, 336 h, time 14 day.

pIC50: −log10 of the molar value.

Regarding `O=C(O)C1(Sc2nc3ncccc3n2-c2ccc(C3CC3)c3ccccc23)CCC1`, the Activity result in data set [1] was “Toxic”; with Mus musculus, 62.18%.

In the case of `CC(Sc1nc2cnccc2n1-c1ccc(C2CC2)c2ccccc12)C(=O)O` (racemic), the Activity entry in [2], in data set [3], in [4], in data set [5], in data set [6] and in data set [7] was “Non-Toxic” throughout. Also, the Activity result in data set [8], in data set [9], in data set [10], in data set [11], in [12] and in data set [13] was “Non-Toxic” throughout. In addition, the Activity is 81.42% in the data set listed under Rattus norvegicus; 89.62% in the data set on Mus musculus; “Non-Toxic” in data set [27]; “Non-Toxic” in data set [28]; “Non-Toxic” in [29]; “Non-Toxic” in data set [30]. Further, the Activity entry in data set [31] is “Non-Toxic”. Moreover, in data set [14], the clearance – broadly, the volume of plasma or blood freed of the substance per unit of time – was 5.3 mL/min/kg. In addition, the half-life (commonly how long it takes for the measured level to halve) in data set [15] is 138 min; in [22] it was 186 min. Besides, the mean residence time (MRT inf) (in general, the average time that molecules of a dose stay in the body) in data set [16] worked out at 2.86 h; in data set [23], 4.6 h. The AUC(0-inf) (commonly total exposure, with the tail of the curve extrapolated) in [17] came out at 3320 ng·h/mL; in data set [24], 65100 ng·h/mL. In addition, the AUC(0-t) (in general, exposure summed from dosing to a finite time, without extrapolation to infinity) was 3110 ng·h/mL in data set [18] and 58200 ng·h/mL in data set [25]. Also, the bioavailability (usually the share of a dose that reaches the circulation, judged against a reference dose that is usually intravenous) in data set [19] worked out at 93.6%. Further, in data set [20], the maximum concentration (Cmax) (usually the peak of the concentration-time curve) was determined as 21600 ng/mL. Besides, in [21], the Tmax – broadly, the time at which the peak concentration occurs – was found to be 30 min. In addition, in [26], the pIC50 (usually the negative decadic logarithm of the IC50, by convention in mol/L) is 5.21.

As for `CCOC(=O)C(C)Sc1nc2ncccc2n1-c1ccc(C2CC2)c2ccccc12` (configuration not stated), in the data set on Mus musculus, the Activity is 35.37%.

As for `O=C(O)CCCSc1nc2cccnc2n1-c1cccc2ccccc12`, in the data set with Mus musculus, the Activity was found to be 1.4%.

Take `CCOC(=O)CSc1nc2cccnc2n1-c1c(C)cc(C)cc1C`: the Activity in the data set with Mus musculus was -2.2%.
